“And” between values parts separate entries of the source, which are not always exact repeats. Equal entries are not always repeated. “Also recorded” adds a separate entry of the source.
Key:
Cyclic voltammetry = type: physicochemical; settings: acetonitrile; for ipa/ipc, ratio of anodic to cathodic current / ΔEp, wave potential separation (Epa − Epc): scan rate 100 mV s−1; for E1/2, half wave potential (E1/2 = (Epa + Epc)/2) / Epa, anodic wave potential / Epc, cathodic wave potential: scan rate 100 mV s−1, V vs. Ag/AgCl
How it was run: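 Test compound at 0.5 mM in anhydrous acetonitrile with 0.1 M […] as background electrolyte. Three-electrode cell: glassy carbon working, Pt wire counter, Ag/AgCl reference. Scanned from −1.7 to +1.0 V at 100 mV s−1 with a 20 mV E step, 6 cycles per compound, at 25 °C. Half-wave potentials were taken from the voltammograms.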

[1] = test system: L. major strain IR173 amastigotes; assay: Intramacrophage antileishmanial assay; type: cell-based, Leishmania major; settings: activity retained 72 hours post macrophage lysis
[2] = Host macrophage cytotoxicity, resazurin assay; type: cell-based; settings: human, PMA-differentiated THP-1 cells (macrophages)
Vero cells = assay: General/basal cytotoxicity, resazurin assay
[3] = test system: L. donovani strain 9515 amastigotes; assay: Intramacrophage antileishmanial assay; type: cell-based, Leishmania donovani; settings: antimonial-resistant L. donovani; activity retained 72 hours post lysis
[4] = historical data ref 35; cited from earlier work

Structure (SMILES)	ipa/ipc, ratio of anodic to cathodic current (Cyclic voltammetry)	ΔEp, wave potential separation (Epa − Epc) (Cyclic voltammetry) [V]	E1/2, half wave potential (E1/2 = (Epa + Epc)/2) (Cyclic voltammetry) [V]	Epa, anodic wave potential (Cyclic voltammetry) [V]	Epc, cathodic wave potential (Cyclic voltammetry) [V]	Cidal anti-amastigote activity against L. major [1]	IC50 at 72 h [2] [µM]	Toxicity to mammalian cells, class in words (Vero cells)	Cidal anti-amastigote activity against L. donovani [3]	E1/2, half wave potential [4]
Cc1ccc(/C=N/N=C/c2ccc([N+](=O)[O-])s2)cc1 [5b, (1E,2E)-1-(4-Methylbenzylidene)-2-[(5-nitrothiophen-2-yl)methylene]hydrazine]	1.000	0.24	−0.90	−0.78	−1.02	–	–	–	–	–
O=[N+]([O-])c1ccc(/C=N/N=C/c2ccc(F)cc2)o1 [2a, (1E,2E)-1-(4-Fluorobenzylidene)-2-[(5-nitrofuran-2-yl)methylene]hydrazine]	0.990	0.28	−0.92	−0.78	−1.06	cidal	–	–	–	–
O=C(Cn1ccnc1[N+](=O)[O-])NCc1ccccc1 [Bzn, benznidazole, reference compound]	–	–	–	–	–	–	> 100	–	–	–
NC(=O)N/N=C/c1ccc([N+](=O)[O-])o1 [NFZ, nitrofurazone, reference compound]	–	–	–	–	–	–	> 100	–	–	–
O=[N+]([O-])c1ccc(/C=N/N=C/c2ccc(F)cc2)s1 [2b, (1E,2E)-1-(4-Fluorobenzylidene)-2-[(5-nitrothiophen-2-yl)methylene]hydrazine]	1.022	0.22	−0.89	−0.78	−1.00	–	> 100	low toxicity	–	–
O=Cc1ccc([N+](=O)[O-])o1 [NFA, 5-nitro-2-furaldehyde, reference compound]	0.967	0.28	−0.88	−0.74	−1.02	–	–	–	–	–
O=[N+]([O-])c1ccc(/C=N/N=C/c2ccc(Br)cc2)o1 [4a, (1E,2E)-1-(4-Bromobenzylidene)-2-[(5-nitrofuran-2-yl)methylene]hydrazine]	0.891	0.26	−0.93	−0.80	−1.06	cidal	> 100	low toxicity; also recorded: non-toxic	cidal	–
O=[N+]([O-])c1ccc(/C=N/N=C/c2ccc(Br)cc2)s1 [4b, (1E,2E)-1-(4-Bromobenzylidene)-2-[(5-nitrothiophen-2-yl)methylene]hydrazine]	0.961	0.24	−0.92	−0.80	−1.04	–	–	–	–	–
Cc1ccc(/C=N/N=C/c2ccc([N+](=O)[O-])o2)cc1 [5a, (1E,2E)-1-(4-Methylbenzylidene)-2-[(5-nitrofuran-2-yl)methylene]hydrazine]	1.007	0.24	−0.94	−0.82	−1.06	–	> 100	low toxicity	–	–
O=[N+]([O-])c1ccc(/C=N/N=C/c2ccccc2)o1 [1a, (1E,2E)-1-Benzylidene-2-[(5-nitrofuran-2-yl)methylene]hydrazine]	1.016	0.24	−0.88	−0.76	−1.00	–	> 100	–	–	–
O=[N+]([O-])c1ccc(/C=N/N=C/c2ccc(Cl)cc2)o1 [3a, (1E,2E)-1-(4-Chlorobenzylidene)-2-[(5-nitrofuran-2-yl)methylene]hydrazine]	0.967	0.28	−0.94	−0.80	−1.08	cidal	> 100	low toxicity; also recorded: non-toxic	–	–
COc1ccc(/C=N/N=C/c2ccc([N+](=O)[O-])s2)cc1 [6b, (1E,2E)-1-(4-Methoxybenzylidene)-2-[(5-nitrothiophen-2-yl)methylene]hydrazine]	0.990	0.24	−0.92	−0.80	−1.04	–	–	–	–	–
O=[N+]([O-])c1ccc(/C=N/N=C/c2ccccc2)s1 [1b, (1E,2E)-1-Benzylidene-2-[(5-nitrothiophen-2-yl)methylene]hydrazine]	1.032	0.22	−0.95	−0.84	−1.06	–	> 100	moderate toxicity	cidal	–
CC1CS(=O)(=O)CCN1/N=C/c1ccc([N+](=O)[O-])o1 (stereo not drawn) [NTX, Nifurtimox]	–	–	–	–	–	–	–	–	–	−0.88 V and −0.88 ^g V
O=[N+]([O-])c1ccc(/C=N/N=C/c2ccc(OCc3ccccc3)cc2)s1 [7b, (1E,2E)-1-[4-(Benzyloxy)benzylidene]-2-[(5-nitrothiophen-2-yl)methylene]hydrazine]	–	–	–	–	–	–	> 100	low toxicity	–	–
O=[N+]([O-])c1ccc(/C=N/N=C/c2ccc(Cl)cc2)s1 [3b, (1E,2E)-1-(4-Chlorobenzylidene)-2-[(5-nitrothiophen-2-yl)methylene]hydrazine]	0.889	0.22	−0.85	−0.74	−0.96	–	–	–	–	–
O=[N+]([O-])c1ccc(/C=N/N=C/c2ccc(O)cc2)o1 [8a, 4-{(E)-{(E)-[(5-Nitrofuran-2-yl)methylene]hydrazono}methyl}phenol]	0.943	0.26	−0.95	−0.82	−1.08	–	–	–	–	–
COc1ccc(/C=N/N=C/c2ccc([N+](=O)[O-])o2)cc1 [6a, (1E,2E)-1-(4-Methoxybenzylidene)-2-[(5-nitrofuran-2-yl)methylene]hydrazine]	0.965	0.34	−0.85	−0.68	−1.02	–	> 100	–	cidal	–
O=[N+]([O-])c1ccc(/C=N/N=C/c2ccc([N+](=O)[O-])o2)cc1 [9a, (1E,2E)-1-(4-Nitrobenzylidene)-2-[(5-nitrofuran-2-yl)methylene]hydrazine]	0.963	0.22	−0.95	−0.84	−1.06	cidal	–	–	cidal	–
O=Cc1ccc([N+](=O)[O-])s1 [NTA, 5-nitrothiophene-2-carboxaldehyde, reference compound]	0.755	0.20	−0.96	−0.86	−1.06	–	–	–	–	–
O=[N+]([O-])c1ccc(/C=N/N=C/c2ccc([N+](=O)[O-])s2)cc1 [9b, (1E,2E)-1-(4-Nitrobenzylidene)-2-[(5-nitrothiophen-2-yl)methylene]hydrazine]	0.951	0.24	−0.94	−0.82	−1.06	–	–	–	–	–
O=[N+]([O-])c1ccc(/C=N/N=C/c2ccc(O)cc2)s1 [8b, 4-(E)-(E)-[(5-Nitrothiophen-2-yl)methylene]hydrazonomethylphenol]	1.002	0.24	−0.94	−0.82	−1.06	–	–	moderate toxicity	cidal	–
O=[N+]([O-])c1ccc(/C=N/N=C/c2ccc(OCc3ccccc3)cc2)o1 [7a, (1E,2E)-1-[4-(Benzyloxy)benzylidene]-2-[(5-nitrofuran-2-yl)methylene]hydrazine]	–	0.26	−0.91	−0.78	−1.04	–	> 100	low toxicity	–	–
